Source: PubChem
Compounds with a hit are over-represented: about 0.77% of the library has one in this group of screens.
bIAP activator = intestinal alkaline phosphatase (bovine) activation. purified bovine IAP, CDP-star luminescence, 30 min; active compounds read high; fold of DMSO-control signal, blank-subtracted. activation factor at 20 µM. actives 0.17% (n = 200,000). AID 1016;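 active = activation factor of 2 or more at 20 µM, a signal rise over negative controls twice the positive control's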
hIAP block = human IAP inhibition; actives 0.12% (n = 330,000); purified IAP, CDP-Star luminescence, 30 min; inhibition, % at 10 µM; AID 2544; P09923;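 active = inhibition reaching a set limit with compound at 10 µM in the primary screen, cut at about 35% in these data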;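 note: plate controls were DMSO wells with enzyme for no effect and no-enzyme buffer wells for full effect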
Target sequence (P09923 whole entry, looked up): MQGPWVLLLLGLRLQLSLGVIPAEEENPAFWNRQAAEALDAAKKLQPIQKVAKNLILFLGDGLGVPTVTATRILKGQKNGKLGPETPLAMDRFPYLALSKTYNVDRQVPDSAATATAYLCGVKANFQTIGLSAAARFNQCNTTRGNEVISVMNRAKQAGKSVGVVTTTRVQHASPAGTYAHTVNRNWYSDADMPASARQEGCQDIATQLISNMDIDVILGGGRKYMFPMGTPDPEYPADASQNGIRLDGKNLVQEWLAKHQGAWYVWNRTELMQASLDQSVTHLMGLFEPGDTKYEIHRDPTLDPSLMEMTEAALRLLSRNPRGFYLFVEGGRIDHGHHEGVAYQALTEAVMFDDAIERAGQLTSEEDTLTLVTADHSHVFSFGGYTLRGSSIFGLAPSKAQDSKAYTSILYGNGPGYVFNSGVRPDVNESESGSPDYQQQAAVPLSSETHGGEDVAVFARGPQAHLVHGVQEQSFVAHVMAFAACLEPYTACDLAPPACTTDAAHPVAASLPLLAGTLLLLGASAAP
hIAP activ = human IAP activation; activation factor at 10 µM; actives 0.16% (n = 330,000); purified human IAP, CDP-Star luminescence, 30 min; active compounds read high; 1 = vehicle-only enzyme, 0 = enzyme-free background; AID 2524;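 active = activation factor of the enzyme at least 2-fold when tested at 20 µM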
bIAP inhibitor = blocks bovine intestinal alkaline phosphatase activity. purified bovine IAP, CDP-star luminescence, 30 min. inhibition, % at 20 µM. 190,000 tested, under 10 active. AID 1019;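 active = over 50% inhibition of intestinal alkaline phosphatase at 20 µM in the single-dose screen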
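test system = bovine IAP enzyme | medium = DEA buffer 100 mM, pH 9.8, with MgCl2 1.0 mM, ZnCl2 0.02 mM | detection = luminescence | dosing = single compound dose of 20 µM, 2% DMSO final | incubation = 30 min reaction at room temperature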
mIAP activ = mouse IAP activation; actives 0.24% (n = 330,000); AID 2805; activation factor at 10 µM; muIAP, CDP-Star luminescence, 30 min; active compounds read high; 1 = vehicle-only enzyme signal, 0 = enzyme-free wells;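 active = activation factor of at least 2 at 20 µM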
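System: Mouse IAP enzyme | Also added: CDP-Star substrate | Dosing: Compounds dispensed in DMSO | Schedule: 30 min enzyme-substrate-compound incubation at room temperature | Technique: Chemiluminescence readout | Control set: DMSO-only wells and no-enzyme negative control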
mIAP inh = blocks mouse intestinal alkaline phosphatase; AID 2806; inhibition, % at 10 µM; actives 0.2% (n = 330,000); purified mouse IAP, CDP-Star luminescence, 30 min;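 active = inhibition of at least 40% at 10 µM in the primary screen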;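 note: plate controls were DMSO with enzyme for no effect and no enzyme wells for full effect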
hIAP act conf = human IAP activation confirmation; purified IAP, CDP-Star luminescence, 30 min; active compounds read low; shares compounds with hIAP activ; AID 434926; activation (%Activity, negative = activation), % at 8.3 µM; actives 10% (n = 880);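 active = at least twofold enzyme activation in any of six single-dose repeats, which the averaged readout prints as negative percent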
* hit, by the source's call; nt = not tested or not shown.

SMILES	bIAP activator	hIAP block	hIAP activ	bIAP inhibitor	mIAP activ	mIAP inh	hIAP act conf
CCOC(=O)c1sc(NC(=O)Nc2cccc(Cl)c2)cc1C	1	-12	1.1	-1	2*	-104	nt
Cc1ccc(O)c(-c2cc(C(=O)NCc3ccc4c(c3)OCO4)[nH]n2)c1	0.9	-106	2.1*	6	1.3	-31	20
O=C(Cn1ccnc1)c1ccc(O)c(O)c1	nt	41*	0.59	nt	0.9	10	-44
COC(=O)CN=Cc1c(O)n(-c2ccc(Cl)cn2)c(=O)c2ccccc12	1.1	-4	1	-6	1	-3	nt
COc1ccc(C(=O)/C(=C/c2cccs2)c2nc3ccccc3o2)cc1	1	12	0.88	-2	0.55	46*	nt
O=C(COC(=O)/C=C/c1ccc(F)cc1)Nc1nnc(-c2ccccc2)o1	nt	-13	1.1	nt	1	0	nt
COc1ccc(/C(O)=C/C(=O)C(=O)NNC(=O)c2ccccc2)cc1	nt	-117	2.2*	nt	0.89	11	-3
CCn1c(=O)c(C(=O)NNC(=O)c2ccc(Cl)cc2Cl)c(O)c2ccccc21	nt	-49	1.5	nt	0.84	16	nt
COc1cc(/C=C2/C(=O)N(c3ccc(Br)cc3)N=C2C)cc([N+](=O)[O-])c1O	nt	38*	0.62	nt	0.92	8	-42
COc1ccccc1NC(=O)NNC(=O)c1cc2ccccc2cc1O	nt	-101	2*	nt	0.89	11	-55
Cc1ccc(-c2[nH]ncc2C(=O)c2cccc(F)c2)c(O)c1	nt	-105	2*	nt	0.96	4	6
COc1ccccc1CCNC(=O)C1CCN(c2nnc(C)c3c(C)n(-c4ccc(C)cc4)nc23)CC1	nt	-132	2.3*	nt	1.3	-25	31
COc1cccc(CNC(=O)c2ccc(Cl)c(NC3=NC4CS(=O)(=O)CC4S3)c2)c1 (stereo unspecified)	nt	28	0.72	nt	0.99	1	nt
CCn1c(C)nc2cc(C(=O)NNC(=S)Nc3ccccc3)ccc21	1.6	-111	2.1*	-60	1	-4	29
CCCCc1ccc(NC(=O)CSc2nc3ncccc3[nH]2)cc1	nt	-115	2.1*	nt	0.82	18	25
Cc1ccc(NC(C#N)c2ccccc2OCc2ccccc2)cc1 (stereo unspecified)	1	-6	1.1	1	1	-4	nt
CCNc1nc(NCC)nc(-n2nc(C)cc2C)n1	1	41*	0.59	-2	0.98	2	-8
O=C(Nc1ccc(F)cc1)C1CCCN1S(=O)(=O)c1ccc(Br)cc1 (stereo unspecified)	nt	-12	1.1	nt	0.94	6	nt
COc1ccccc1NC(=O)Nc1ccc(-n2ccc(C(F)(F)F)n2)cc1	nt	-4	1	nt	1.5	-46	nt
CC(C)c1ccc(N2C(=O)CC(Sc3ncccn3)C2=O)cc1 (stereo unspecified)	nt	12	0.88	nt	0.93	7	nt
CSCc1ccc(C(=O)N2CCC(N3CCC(C(=O)NC(C)C)CC3)CC2)o1	nt	-3	1	nt	1.1	-8	nt
N#C/C(=C\c1ccc(N2CCCCC2)c([N+](=O)[O-])c1)c1nn(-c2ccccc2)c(N)c1C#N	0.9	19	0.81	12	0.84	16	nt
CCc1ccc2nc(Nc3nc(COC)cc(=O)[nH]3)nc(C)c2c1	1.3	-110	2.1*	-32	1.1	-6	-31
Cc1nn(-c2ccccc2)c2c1C(c1ccncc1)C(C#N)=C(N)O2 (stereo unspecified)	1	38*	0.62	4	1	-3	-2
CS(=O)(=O)c1ccc(Cl)c(NC(=O)Cc2c(Cl)cccc2Cl)c1	0.9	-10	1.1	12	1	0	nt
SMILES	bIAP activator	hIAP block	hIAP activ	bIAP inhibitor	mIAP activ	mIAP inh	hIAP act conf
Cc1ccc(C)c(NC(=S)NCCSc2ccc(Cl)cc2)c1	0.6	-5	1.1	36	1.9	-87	nt
Cc1cccc(NC(=O)c2cc(-c3cc(C)ccc3O)n[nH]2)c1	nt	-104	2*	nt	1.2	-16	7
CNC(=O)c1ccc(NC(=O)CC2SC(N3CCCC3)=NC2=O)cc1 (stereo unspecified)	nt	-1	1	nt	0.97	3	nt
CCOc1cccc(-c2nc(C(N)=O)c3[nH]c(=O)n(-c4cccc(Cl)c4)c3n2)c1O	1.1	-296	4*	-13	0.8	20	-75*
CCCCCN(C(=O)CCC(=O)OCc1cc(C)ccc1C)c1c(N)n(CCCC)c(=O)[nH]c1=O	nt	-37	1.4	nt	1	-3	nt
COc1cc(/C=C/C(=O)OCC(=O)NC(=O)NC2CCCCC2)ccc1OC(F)F	nt	35*	0.65	nt	0.95	5	79
COc1ccccc1N(CC(=O)N/N=C/c1ccc(C(=O)O)cc1)S(=O)(=O)c1ccc(C)cc1	nt	-2	1	nt	0.86	14	nt
O=C(CN1CCN(S(=O)(=O)c2ccc3ccccc3c2)CC1)Nc1ccc2c(c1)CCC2	0.9	-104	2*	12	0.83	17	-3
C[n+]1c(/C=C/c2ccc(O)cc2)ccc2ccccc21	nt	44*	0.56	nt	0.72	28	4
COc1cccc(NC(=O)C2CCN(S(=O)(=O)c3ccc4c(c3)CC(C)N4C(C)=O)CC2)c1 (stereo unspecified)	nt	-7	1.1	nt	1.3	-30	nt
Cc1ccc(SCCNC(=S)Nc2cc(C)cc(C)c2)cc1	0.6	11	0.89	40	3.3*	-232	nt
COC(=O)/C=C1\SC(=NC(=O)c2ccc(-c3ccccc3)cc2)NC1=O	nt	-8	1.1	nt	1	0	nt
Cc1ccc2nc(Cc3ccc(N)cc3)[nH]c2c1	1.1	-13	1.1	-11	1.2	-16	nt
CCOc1cccc(/C=C2\NC(=S)N(c3ccccc3)C2=O)c1O	nt	4	0.96	nt	0.9	10	nt
CC(c1ccccc1)C(Cc1nc2ccccc2[nH]1)c1nc2ccccc2[nH]1 (stereo unspecified)	4.1*	-118	2.2*	-306	1.7	-71	6
COc1cccc(C2c3c(-c4ccccc4O)n[nH]c3C(=O)N2Cc2ccco2)c1 (stereo unspecified)	nt	-110	2.1*	nt	0.97	2	4
Cc1cccc(SCc2noc(C(=O)NCC3CCCO3)c2C(=O)O)c1 (stereo unspecified)	1	35*	0.65	-2	0.96	4	-213*
O=C1Nc2ccc(Br)cc2C12NNc1ccccc1O2 (stereo unspecified)	0.5	-398	5*	nt	0.66	34	35
CCOC(=O)c1c(C)[nH]c(C(=O)N/N=C/c2cc([N+](=O)[O-])ccc2O)c1C	nt	-108	2.1*	nt	0.61	39	30
Cc1ccc(NC(=S)NCc2ccc(F)cc2)cc1	nt	-6	1.1	nt	1.4	-45	nt
O=C(COc1ccc(Br)cc1)NCCCn1ccnc1	nt	-155	2.6*	nt	0.99	1	51
CC1(C)C[C@@H](O)CC2(C1)C[C@]1(C)CC(O)[C@H]2C(C)(C)C1 (stereo partly specified)	nt	-105	2.1*	nt	0.94	6	-93*
Cc1c(C(=O)Nc2cccc(F)c2)cnn1-c1ccccc1	nt	-1	1	nt	1.1	-6	nt
